Screens deposited in PubChem BioAssay by The Scripps Research Institute Molecular Screening Center.
M5 ag: CHRM5 agonism in calcium assay. CHO-K1 hM5 cells, Fluo-8 calcium fluorescence; 0% DMSO wells, 100% maximal acetylcholine response. activation, % at 3 µM. hit rate 0.19% among 360,000. AID 624037;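 active means activation above the run's mean over test compounds plus 3 SD, cut at about 23% in these data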;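 further: signal is peak over basal fluorescence ratio across the kinetic read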
Target sequence (P08912 whole entry, looked up): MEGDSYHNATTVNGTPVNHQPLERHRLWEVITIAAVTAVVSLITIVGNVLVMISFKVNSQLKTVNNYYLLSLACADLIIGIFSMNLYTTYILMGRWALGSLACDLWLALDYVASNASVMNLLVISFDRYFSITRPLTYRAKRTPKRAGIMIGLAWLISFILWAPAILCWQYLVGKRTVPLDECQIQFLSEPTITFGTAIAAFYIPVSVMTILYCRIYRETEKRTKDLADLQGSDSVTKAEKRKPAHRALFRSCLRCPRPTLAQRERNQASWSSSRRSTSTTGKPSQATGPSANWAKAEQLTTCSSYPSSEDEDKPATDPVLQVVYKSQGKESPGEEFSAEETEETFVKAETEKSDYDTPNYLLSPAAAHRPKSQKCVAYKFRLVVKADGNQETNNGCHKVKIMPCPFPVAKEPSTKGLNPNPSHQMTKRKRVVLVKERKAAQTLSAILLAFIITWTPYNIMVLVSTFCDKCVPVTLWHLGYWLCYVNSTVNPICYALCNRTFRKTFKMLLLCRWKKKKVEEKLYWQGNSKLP
M4 antag: CHRM4 antagonism in calcium assay; P08173; CHO-hM4 cells, ACh EC80, Fluo-8 calcium fluorescence; inhibition, % at 3 µM; hit rate 0.73% among 360,000; AID 624125;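 active means inhibition above its plate's cutoff, the mean inhibition of sample wells plus 3 SD, cut at about 27% in these data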;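 further: 0% = acetylcholine EC80 with DMSO and 100% = DMSO without agonist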
CHRM4 agonist: agonists of human muscarinic M4 receptor (CHRM4). AID 624127. hit rate 0.14% among 360,000. P08173. CHO-K1 hM4/Gqi5, Fluo-8 calcium fluorescence; vehicle 0%, full acetylcholine response 100%. activation, % at 3 µM;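 active means activation above the run mean over all test wells plus 3 SD, cut at about 32% in these data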;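 further: peak over basal fluorescence ratio per well then scaled between controls; 0% = DMSO wells and 100% = acetylcholine at EC100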
CHRM5 PAM: CHRM5 positive allosteric modulation; P08912; CHO-K1 hM5, Fluo-8 calcium, ACh EC20 PAM; 0% = ACh EC20, 100% = ACh EC100; activation, % at 3 µM; hit rate 0.3% among 360,000; AID 624038;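 active means activation above the run cutoff, the mean activation of all test compounds plus 3 SD, cut at about 18% in these data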
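system = human M5 receptor in CHO-K1 cells | compound = one concentration, 3 µM final (nominal) | schedule = Post-acetylcholine fluorescence recording 140 s | signal = Fluo-8 calcium dye fluorescence, kinetic read | benchmarks = low control EC20 acetylcholine (0%), high control EC100 acetylcholine (100%) | repeats = singlicate, one well per test compound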
CHRM4 PAM: potentiates acetylcholine response at human M4 receptor; hit rate 0.4% among 360,000; AID 624126; activation, % at 3 µM; P08173; CHO-K1 hM4/Gqi5, Fluo-8 calcium fluorescence, ACh EC20; 0% = ACh EC20, 100% = maximal ACh;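 active means activation above its plate's cutoff, the mean activation of sample wells plus 3 SD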
CHRM5 antagonist: CHRM5 antagonism in calcium assay | AID 624040 | P08912 | inhibition, % at 3 µM | hit rate 0.59% among 360,000 | CHO-hM5 cells, Fluo-8 calcium fluorescence, ACh EC80;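 active means inhibition above a per-plate cutoff, the mean of that plate's test compounds plus 3 SD, cut at about 27% in these data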;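 further: 0% = acetylcholine EC80 with DMSO and 100% = DMSO without agonist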
Starred values were filed as active, the others as inactive. Most compounds without a hit are left out; they make up all but 1.9% or so of the library.

SMILES	M5 ag	M4 antag	CHRM4 agonist	CHRM5 PAM	CHRM4 PAM	CHRM5 antagonist
O=C1[C@H]2CCCC[C@H]2C(=O)N1CCCCN1CCN(c2nsc3ccccc23)CC1	-1	-6	5	-6	-3	5
COc1ccc(C(=O)NC(=S)Nc2ccc(Cc3ccncc3)cc2)cc1	1	-5	10	-5	4	-16
C[N+]1(CCOC(=O)C2(c3ccccc3)CCCC2)CCCCC1	-8	97*	0	-17	-26	98*
COc1ccc(C(C)=O)cc1CN1C(=O)C(C)ON=C1c1ncccc1C (stereo not drawn)	1	-8	2	-2	1	-4
CCC1CCCCN1S(=O)(=O)c1ccc(NC(=O)c2nc(S(C)(=O)=O)ncc2Cl)cc1 (stereo not drawn)	-1	59*	11	-6	-12	21
OCCC1CN(Cc2nc(-c3ccccc3)cs2)CCN1Cc1ccc(F)cc1 (stereo not drawn)	3	1	10	-5	-1	9
O=C(Nc1nc(-c2ccc3ccccc3c2)cs1)c1ccc(N2C(=O)CCC2=O)cc1	2	1	1	2	1	1
CCOC(=O)C1CC(c2ccccc2)=NN1c1ccccc1 (stereo not drawn)	-1	-3	-2	0	-1	-3
O=C(NCc1cccnc1)c1cccc(S(=O)(=O)N2CCOCC2)c1	4	9	1	31*	12	3
CCSc1ccc2c(c1)N(CCCN1CCN(C)CC1)c1ccccc1S2	1	13	13	-16	-15	15
O=C(COC(=O)Cc1c(F)cccc1Cl)NC(=O)Nc1ccccc1F	-1	-6	3	-10	11	9
CC(=O)C1=C(O)C(=O)N(c2ccc(C(=O)O)cc2)C1c1ccc([N+](=O)[O-])cc1 (stereo not drawn)	-2	5	0	-3	2	10
Cc1c(CCOC(=O)C23CC4CC(CC(C4)C2)C3)sc[n+]1Cc1ccccc1	-7	25	2	-18	-14	18
O=C(CSc1nc2ccccc2o1)N1c2ccccc2Sc2ccc(C(F)(F)F)cc21	-1	4	0	-1	-1	-6
CCOC(=O)C1CCCN(c2c(C(=O)c3ccccc3)cnc3ccc(OC)cc23)C1 (stereo not drawn)	32*	5	11	-20	-10	7
CC1CCN(S(=O)(=O)c2ccc(NC(=O)[C@@H]3CCCN3C(=O)c3cccs3)cc2)CC1	-10	14	1	-10	-5	22
N#Cc1c(-c2ccccc2Cl)cc(C2CC2)nc1N	56*	-14	62*	2	7	-3
CCCCCCCCCC[n+]1cccc2c3ccccc3ccc21	-9	58*	5	-30	-23	46*
CS(=O)(=O)c1ccc2nc(NC(=O)Nc3ccc(Cl)c(Cl)c3)sc2c1	0	-13	2	0	8	-5
N=c1c2c3c(sc2nc2n1CCCCC2)CCCCC3	-6	29*	4	-12	-24	7
O=C(NCC1CCCO1)c1cccc2c1C(=O)c1ccc(N3CCC(Cc4ccccc4)CC3)cc1S2(=O)=O (stereo not drawn)	43*	35*	73*	-39	-21	34*
COc1cc(-c2ccc(N3C(c4ccsc4)=Cc4ccc(F)cc4C3c3c[nH]c4ccc(C#N)cc34)cc2)cc(OC)c1OC (stereo not drawn)	2	-2	1	-8	5	-1
CN(C)CCCn1c(SCc2c(Cl)cccc2Cl)nnc1-c1ccncc1	-1	15	4	5	22*	-9
Cc1c(N2C(=O)C3C4C=CC(C4)C3C2=O)c(=O)n(-c2ccccc2)n1C (stereo not drawn)	5	-6	1	9	13	4
Cc1ccc2c(c1C)NC(=O)C21N2CCCC2C(C(=O)c2ccc3ccccc3c2)C12C(=O)Nc1ccccc12 (stereo not drawn)	8	3	0	19*	11	6
SMILES	M5 ag	M4 antag	CHRM4 agonist	CHRM5 PAM	CHRM4 PAM	CHRM5 antagonist
Cc1ccc(C)n1-c1ccc(C(=O)NCc2ccncc2)cc1	-3	-2	2	-7	11	-1
O=C(c1ccc([N+](=O)[O-])cc1)N(Cc1ccc(Cl)cc1)N1C(=O)CCCC1=O	-1	3	3	-3	3	-2
COC(=O)c1cc2c(ccn2-c2ccc(F)cc2)n1C(C)C	-2	-13	-2	34*	9	-1
COc1cccc(N2CCN(S(=O)(=O)c3cc4c(cc3Cl)NC(=O)CO4)CC2)c1	1	-9	1	1	12	0
Cc1ccc(CNc2nc(NCc3ccccc3)nc3ccsc23)c(C)c1	9	28*	22	-18	-13	28*
COCCNC(=S)Nc1ccc2[nH]c(=O)[nH]c2c1	-3	10	0	-7	-15	7
CC(=O)c1cccc(NC(=O)c2ccc(Br)o2)c1	-1	29*	2	1	16	4
FC(F)(F)C(F)(F)C(F)(F)c1nc2nc(Cl)c(Cl)nc2[nH]1	3	8	-1	-4	-7	0
COc1cc(/C=C(\C#N)c2nc3ccccc3s2)cc([N+](=O)[O-])c1O	7	15	3	0	7	0
COc1ccc(-c2nc(CN3CCC(C(=O)N4CCOCC4)CC3)c(C)o2)cc1C	-6	-2	-1	-6	0	11
CCN(CC(=O)N1CCOCC1)S(=O)(=O)c1ccccc1	-4	-15	1	0	-1	-1
COC(c1ccccc1)c1nnc(CCC(=O)N2CCCCCCC2)o1 (stereo not drawn)	0	-18	3	2	18*	5
CS(=O)(=O)c1ccc(C(=O)OCC(=O)N2CCN(CCC3CCCCC3)CC2)cc1[N+](=O)[O-]	-3	29*	6	-6	-14	11
O=C(NCc1ccccn1)c1ccc(CNS(=O)(=O)c2cccc(Cl)c2)cc1	-2	1	2	-2	-2	7
COc1ccccc1CCC(=O)Nc1ccc2c(c1)c(=O)n(C)n2-c1cccs1	0	6	2	-1	-2	3
CC(C)(C)n1nnnc1C(c1cccs1)N(Cc1cccnc1)Cc1ccco1 (stereo not drawn)	-16	26	-2	-48	-17	70*
CCOC(=O)c1cnc2ccc(Br)cc2c1NCCCN1CCOCC1	-2	14	13	3	40*	9
CCCCCCC1NC(C(=O)O)CS1 (stereo not drawn)	-9	-5	0	6	18*	-4
O=C1C2C3C=CC(CO)(O3)C2C(=O)N1c1ccccc1-c1ccccc1 (stereo not drawn)	14	27*	8	14	-7	-7
